Test results taken from ChEMBL document CHEMBL4680159, “Novel modified leucine and phenylalanine dipeptides modulate viability and attachment of cancer cells” (2020).
Activity calls are given as the source filed them. No cut-off for these calls is given here.

Experiments:
[1] = tested on: K562; experiment: Antiproliferative activity against human K562 cells assessed as growth inhibition measured after 72 hrs by calcein AM dye-based fluorescence assay; type: functional
Procedure, shortened: (§1)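 Cells exposed to three-fold compound dilutions in triplicate for 72 h. Calcein AM then added and live-cell fluorescence read at 485/538 nm (ex/em). GI50 taken from dose-response curves. Values from at least triplicate measurements.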

[2] = tested on: CCRF-CEM; experiment: Antiproliferative activity against human CEM cells assessed as growth inhibition measured after 72 hrs by calcein AM dye-based fluorescence assay; type: functional; procedure, shortened: as §1
[3] = tested on: G-361; experiment: Antiproliferative activity against human G361 cells assessed as growth inhibition measured after 72 hrs by calcein AM dye-based fluorescence assay; type: functional; procedure, shortened: as §1
[4] = tested on: MCF7; experiment: Antiproliferative activity against human MCF7 cells assessed as growth inhibition measured after 72 hrs by calcein AM dye-based fluorescence assay; type: functional; procedure, shortened: as §1
[5] = tested on: HCT-116; experiment: Antiproliferative activity against human HCT116 cells assessed as growth inhibition measured after 72 hrs by calcein AM dye-based fluorescence assay; type: functional; procedure, shortened: as §1
[6] = tested on: HCT-116; experiment: Antiproliferative activity against human HCT-116 cells assessed as increase in cell death at 25 uM measured after 24 hrs by IncuCyte live-cell imaging analysis; type: functional, cell-based
Procedure, shortened: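 HCT-116 cells plated at 10 000 cells/well and exposed to compounds at 25 µM for 24 h. Cell membrane integrity/death followed in real time by live-cell imaging with a Cytotox Red reagent.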

| Compound | GI50 [1] [µM] | GI50 [2] [µM] | GI50 [4] [µM] | GI50 [5] [µM] | GI50 [3] [µM] | Activity [6] |
| --- | --- | --- | --- | --- | --- | --- |
| CC(C)C[C@H](NC(=O)c1cc(Cl)ccc1OCc1ccccc1)C(=O)N[C@@H](CC(C)C)C(=O)NC1CCCCC1 | 19.8 | 9.8 |  |  |  |  |
| COc1ccc(NC(=O)[C@H](CC(C)C)NC(=O)[C@H](CC(C)C)NC(=O)c2cc(Cl)ccc2OCc2ccccc2)cc1 | 68.3 | 53.2 |  |  |  |  |
| O=C(N[C@@H](Cc1ccccc1)C(=O)N[C@@H](Cc1ccccc1)C(=O)Nc1ccc(Cl)c(Cl)c1)c1cc(Cl)ccc1O | 5.8 | 3.1 | 5.2 | 3 | 4.5 |  |
| O=C(N[C@@H](Cc1ccccc1)C(=O)N[C@@H](Cc1ccccc1)C(=O)Nc1ccc(C(F)(F)F)cc1)c1cc(Cl)ccc1OCc1ccccc1 | 12.7 | 11.3 |  |  |  |  |
| Cc1ccc(NC(=O)[C@H](CC(C)C)NC(=O)[C@H](CC(C)C)NC(=O)c2cc(Cl)ccc2OCc2ccccc2)cc1 | 87.7 | 52.8 |  |  |  |  |
| Cc1ccc(NC(=O)[C@H](CC(C)C)NC(=O)[C@H](CC(C)C)NC(=O)c2cc(Cl)ccc2O)cc1 | 30.7 | 13.2 |  |  |  |  |
| CC(C)C[C@H](NC(=O)c1cc(Cl)ccc1OCc1ccccc1)C(=O)N[C@@H](CC(C)C)C(=O)N1CCOCC1 | 21 | 20.1 |  |  |  |  |
| CC(C)C[C@H](NC(=O)c1cc(Cl)ccc1OCc1ccccc1)C(=O)N[C@@H](Cc1ccccc1)C(=O)Nc1ccc(Cl)c(Cl)c1 | 57.5 | 45.4 |  |  |  |  |
| CC(C)C[C@H](NC(=O)c1cc(Cl)ccc1O)C(=O)N[C@@H](CC(C)C)C(=O)Nc1nccs1 | 31.1 | 19.7 |  |  |  |  |
| O=C(N[C@@H](Cc1ccccc1)C(=O)N[C@@H](Cc1ccccc1)C(=O)Nc1ccc(C(F)(F)F)cc1)c1cc(Cl)ccc1O | 5.1 | 4.7 | 5.6 | 4.5 | 5.1 |  |
| CC(C)C[C@H](NC(=O)c1cc(Cl)ccc1O)C(=O)N[C@@H](CC(C)C)C(=O)Nc1ccccc1 | 20.1 | 10.2 |  |  |  |  |
| COc1ccc(NC(=O)[C@H](CC(C)C)NC(=O)[C@H](CC(C)C)NC(=O)c2cc(Cl)ccc2O)cc1 | 51 | 23.3 |  |  |  |  |
| O=C(N[C@@H](Cc1ccccc1)C(=O)N[C@@H](Cc1ccccc1)C(=O)Nc1ccc(Cl)c(Cl)c1)c1cc(Cl)ccc1OCc1ccccc1 | 9.9 | 32.8 |  |  |  |  |
| CC(C)C[C@H](NC(=O)c1cc(Cl)ccc1OCc1ccccc1)C(=O)N[C@@H](CC(C)C)C(=O)Nc1ccc(C(F)(F)F)cc1 | 74.6 | 59.9 |  |  |  |  |
| CC(C)C[C@H](NC(=O)c1cc(Cl)ccc1O)C(=O)N[C@@H](CC(C)C)C(=O)NC1CCCCC1 | 55.7 | 38.2 |  |  |  |  |
| CC(C)C[C@H](NC(=O)c1cc(Cl)ccc1O)C(=O)N[C@@H](CC(C)C)C(=O)Nc1ccc(C(F)(F)F)cc1 | 7.5 | 6.2 | 5.3 | 5.8 | 11.5 |  |

Continued, in another order:

| GI50 [1] [µM] | GI50 [2] [µM] | GI50 [4] [µM] | GI50 [5] [µM] | Compound | GI50 [3] [µM] | Activity [6] |
| --- | --- | --- | --- | --- | --- | --- |
| 5 | 5 |  |  | CC(C)C[C@H](NC(=O)c1cc(Cl)ccc1O)C(=O)Nc1ccc(C(F)(F)F)cc1 |  |  |
| 3.2 | 2.6 | 4.1 | 4 | CC(C)C[C@H](NC(=O)c1cc(Cl)ccc1O)C(=O)N[C@@H](CC(C)C)C(=O)Nc1ccc(Cl)c(Cl)c1 | 5.2 | inactive |
| > 50 | 54.9 |  |  | CC(C)C[C@H](NC(=O)c1cc(Cl)ccc1O)C(=O)N[C@@H](CC(C)C)C(=O)N1CCOCC1 |  |  |
| 71.2 | 48.9 |  |  | CC(C)C[C@H](NC(=O)c1cc(Cl)ccc1OCc1ccccc1)C(=O)N[C@@H](CC(C)C)C(=O)Nc1ccccc1 |  |  |
| > 50 | 35.4 |  |  | CC(C)C[C@H](NC(=O)c1cc(Cl)ccc1OCc1ccccc1)C(=O)Nc1ccc(C(F)(F)F)cc1 |  |  |
| > 50 | 31.5 |  |  | O=C(N[C@@H](Cc1ccccc1)C(=O)Nc1ccc(C(F)(F)F)cc1)c1cc(Cl)ccc1OCc1ccccc1 |  |  |
| > 100 | 56.4 |  |  | CC(C)C[C@H](NC(=O)c1cc(Cl)ccc1OCc1ccccc1)C(=O)N[C@@H](CC(C)C)C(=O)Nc1ccc(Cl)c(Cl)c1 |  |  |
| 5.2 | 4.5 |  |  | O=C(N[C@@H](Cc1ccccc1)C(=O)Nc1ccc(C(F)(F)F)cc1)c1cc(Cl)ccc1O |  |  |
